Assay results published in ChEMBL document CHEMBL1149289, “Synthesis and antibacterial activity of new poly-S-lysine-porphyrin conjugates” (J Med Chem, 2004).

How the values were obtained:
Staphylococcus aureus [1] = test: Logarithmic survival of methicillin-resistant Staphylococcus aureus 110 at 1 uM after 10 mins and irradiated with white light at the fluence rate of 50 mW/cm2 for 30 mins relative to control; format: functional; settings: light or radiation study
Procedure, shortened: (§1)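 MRSA 110 grown aerobically at 37 °C on BHA. Stationary-phase cells were taken into BHI, washed twice in PBS and diluted to OD650 ~0.7 (10^8 to 10^9 cells/mL). Suspensions were held with photosensitizer for 10 min in the dark at room temperature, then given white light for 30 min. Cells were serially diluted, plated on BHA and counted after 16–20 h at 37 °C. Survival = cfu ÷ cfu of photosensitizer-free controls.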

Escherichia coli [2] = test: Logarithmic survival of Escherichia coli O4 at 0.1 uM after 10 mins and irradiated with white light at the fluence rate of 50 mW/cm2 for 30 mins relative to control; format: functional; settings: O4, light or radiation study
Procedure, shortened: (§2)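 Strains grown aerobically at 37 °C on brain heart agar; stationary-phase cells washed twice in PBS and adjusted to OD650 ca. 0.7 (10^8 to 10^9 cells/mL). Cells incubated with photosensitizer at various concentrations for 10 min in the dark at room temperature, then irradiated with white light at 50 mW/cm² for 30 min. Survivors counted as cfu on BHA after 16–20 h at 37 °C, expressed relative to no-photosensitizer controls. Dark controls were run without irradiation.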

Escherichia coli [3] = test: Logarithmic survival of Escherichia coli O4 at 1 uM after 10 mins and irradiated with white light at the fluence rate of 50 mW/cm2 for 30 mins relative to control; format: functional; settings: O4, light or radiation study; procedure, shortened: as §2
Escherichia coli [4] = test: Logarithmic survival of Escherichia coli O4 at 2.5 uM after 10 mins and irradiated with white light at the fluence rate of 50 mW/cm2 for 30 mins relative to control; format: functional; settings: O4, light or radiation study; procedure, shortened: as §2
Staphylococcus aureus [5] = test: Logarithmic survival of Staphylococcus aureus ATCC 25923 at 0.1 uM after 10 mins and irradiated with white light at the fluence rate of 50 mW/cm2 relative to control; format: functional; settings: ATCC 25923, light or radiation study
Procedure, shortened: (§3)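 S. aureus ATCC 25923 or MRSA 110 (PBS-washed, 10^8 to 10^9 cells/mL) were incubated with 0.1 μM photosensitizer for 10 min in the dark at room temperature. They were then irradiated with white light at 50 mW/cm² for varying times up to 30 min. Survival was read as cfu on BHA and divided by cfu of controls without photosensitizer.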

Staphylococcus aureus [6] = test: Logarithmic survival of Staphylococcus aureus ATCC 25923 at 0.1 uM after 10 mins and irradiated with white light at the fluence rate of 50 mW/cm2 for 1 min relative to control; format: functional; settings: ATCC 25923, light or radiation study; procedure, shortened: as §3
Staphylococcus aureus [7] = test: Logarithmic survival of Staphylococcus aureus ATCC 25923 at 0.1 uM after 10 mins and irradiated with white light at the fluence rate of 50 mW/cm2 for 15 mins relative to control; format: functional; settings: ATCC 25923, light or radiation study; procedure, shortened: as §3
Staphylococcus aureus [8] = test: Logarithmic survival of Staphylococcus aureus ATCC 25923 at 0.1 uM after 10 mins and irradiated with white light at the fluence rate of 50 mW/cm2 for 20 mins relative to control; format: functional; settings: ATCC 25923, light or radiation study; procedure, shortened: as §3
Staphylococcus aureus [9] = test: Logarithmic survival of methicillin-resistant Staphylococcus aureus 110 at 0.1 uM after 10 mins and irradiated with white light at the fluence rate of 50 mW/cm2 relative to control; format: functional; settings: light or radiation study
Staphylococcus aureus [10] = test: Logarithmic survival of methicillin-resistant Staphylococcus aureus 110 at 0.1 uM after 10 mins and irradiated with white light at the fluence rate of 50 mW/cm2 for 1 min relative to control; format: functional; settings: light or radiation study; procedure, shortened: as §3
Staphylococcus aureus [11] = test: Logarithmic survival of methicillin-resistant Staphylococcus aureus 110 at 0.1 uM after 10 mins and irradiated with white light at the fluence rate of 50 mW/cm2 for 2.5 mins relative to control; format: functional; settings: light or radiation study; procedure, shortened: as §3
Staphylococcus aureus [12] = test: Logarithmic survival of methicillin-resistant Staphylococcus aureus 110 at 0.1 uM after 10 mins and irradiated with white light at the fluence rate of 50 mW/cm2 for 10 mins relative to control; format: functional; settings: light or radiation study; procedure, shortened: as §3
Staphylococcus aureus [13] = test: Logarithmic survival of methicillin-resistant Staphylococcus aureus 110 at 0.1 uM after 10 mins and irradiated with white light at the fluence rate of 50 mW/cm2 for 15 mins relative to control; format: functional; settings: light or radiation study; procedure, shortened: as §3
Staphylococcus aureus [14] = test: Drug uptake per mg of protein in methicillin-resistant Staphylococcus aureus 110 at 10 uM after 10 mins; format: ADME, organism-based; settings: in vivo
Procedure, shortened: (§4)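 Bacterial suspensions (10^8 to 10^9 cells/mL in PBS) were incubated with porphyrin for 10 min in the dark at room temperature, then centrifuged. The pellet was digested in 2% aqueous SDS. Porphyrin was quantified by spectrofluorimetry and cell protein by modified Lowry assay (BSA standard). Uptake is given as nmol per mg cell protein.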

Escherichia coli [15] = test: Drug uptake per mg of protein in Escherichia coli O4 at 0.5 uM after 10 mins; format: ADME, organism-based; settings: in vivo; procedure, shortened: as §4
Escherichia coli [16] = test: Drug uptake per mg of protein in Escherichia coli O4 at 2.5 uM after 10 mins; format: ADME, organism-based; settings: in vivo; procedure, shortened: as §4
Escherichia coli [17] = test: Drug uptake per mg of protein in Escherichia coli O4 at 5 uM after 10 mins; format: ADME, organism-based; settings: in vivo; procedure, shortened: as §4
Escherichia coli [18] = test: Drug uptake per mg of protein in Escherichia coli O4 at 10 uM after 10 mins; format: ADME, organism-based; settings: in vivo; procedure, shortened: as §4
Staphylococcus aureus [19] = test: Logarithmic survival of Staphylococcus aureus ATCC 25923 at 0.1 uM after 10 mins and irradiated with white light at the fluence rate of 50 mW/cm2 for 30 mins relative to control; format: functional; settings: ATCC 25923, light or radiation study; procedure, shortened: as §3
Staphylococcus aureus [20] = test: Logarithmic survival of Staphylococcus aureus ATCC 25923 at 0.25 uM after 10 mins and irradiated with white light at the fluence rate of 50 mW/cm2 for 30 mins relative to control; format: functional; settings: ATCC 25923, light or radiation study; procedure, shortened: as §2
Staphylococcus aureus [21] = test: Logarithmic survival of Staphylococcus aureus ATCC 25923 at 0.5 uM after 10 mins and irradiated with white light at the fluence rate of 50 mW/cm2 for 30 mins relative to control; format: functional; settings: ATCC 25923, light or radiation study; procedure, shortened: as §2
Staphylococcus aureus [22] = test: Logarithmic survival of Staphylococcus aureus ATCC 25923 at 1 uM after 10 mins and irradiated with white light at the fluence rate of 50 mW/cm2 for 30 mins relative to control; format: functional; settings: ATCC 25923, light or radiation study; procedure, shortened: as §2
Staphylococcus aureus [23] = test: Logarithmic survival of Staphylococcus aureus ATCC 25923 at 10 uM after 10 mins and irradiated with white light at the fluence rate of 50 mW/cm2 for 30 mins relative to control; format: functional; settings: ATCC 25923, light or radiation study; procedure, shortened: as §2
Staphylococcus aureus [24] = test: Logarithmic survival of methicillin-resistant Staphylococcus aureus 110 at 0.1 uM after 10 mins and irradiated with white light at the fluence rate of 50 mW/cm2 for 30 mins relative to control; format: functional; settings: light or radiation study; procedure, shortened: as §3
Staphylococcus aureus [25] = test: Logarithmic survival of methicillin-resistant Staphylococcus aureus 110 at 0.5 uM after 10 mins and irradiated with white light at the fluence rate of 50 mW/cm2 for 30 mins relative to control; format: functional; settings: light or radiation study; procedure, shortened: as §1
[26] = Photostability after irradiation with white light at the fluence rate of 50 mW/cm2 for 3 mins; format: ADME; settings: read-out: Stability
[27] = Photostability after irradiation with white light at the fluence rate of 50 mW/cm2 for 10 mins; format: ADME; settings: read-out: Stability
Staphylococcus aureus [28] = test: Drug uptake per mg of protein in Staphylococcus aureus ATCC 25923 at 5 uM after 10 mins; format: ADME, organism-based; settings: in vivo; procedure, shortened: as §4
Staphylococcus aureus [29] = test: Drug uptake per mg of protein in Staphylococcus aureus ATCC 25923 at 10 uM after 10 mins; format: ADME, organism-based; settings: in vivo; procedure, shortened: as §4

SMILES	survival at 1 µM (Staphylococcus aureus [1])	survival at 0.1 µM (Escherichia coli [2])	survival at 1 µM (Escherichia coli [3])	survival at 2.5 µM (Escherichia coli [4])	survival at 0.1 µM (Staphylococcus aureus [5])	survival at 0.1 µM (Staphylococcus aureus [6])	survival at 0.1 µM (Staphylococcus aureus [7])	survival at 0.1 µM (Staphylococcus aureus [8])	survival at 0.1 µM (Staphylococcus aureus [9])	survival at 0.1 µM (Staphylococcus aureus [10])	survival at 0.1 µM (Staphylococcus aureus [11])	survival at 0.1 µM (Staphylococcus aureus [12])	survival at 0.1 µM (Staphylococcus aureus [13])	Drug uptake (Staphylococcus aureus [14]) [nmol/mg]	Drug uptake (Escherichia coli [15]) [nmol/mg]	Drug uptake (Escherichia coli [16]) [nmol/mg]	Drug uptake (Escherichia coli [17]) [nmol/mg]	Drug uptake (Escherichia coli [18]) [nmol/mg]	survival at 0.1 µM (Staphylococcus aureus [19])	survival at 0.25 µM (Staphylococcus aureus [20])	further results
C[n+]1ccc(-c2c3nc(c(-c4cc[n+](C)cc4)c4ccc([nH]4)c(-c4cc[n+](C)cc4)c4nc(c(-c5ccc(C(=O)O)cc5)c5ccc2[nH]5)C=C4)C=C3)cc1.[I-].[I-].[I-]	-0.43	1.57	0.68	-0.46	0.82	0.67	-1.17	-2.12	1.95	1.96	1.84	1.7	1.82	18	1.29	3.47	4.35	6.88	1.87	1.56	survival at 0.5 µM (Staphylococcus aureus [21]): -0.42; survival at 1 µM (Staphylococcus aureus [22]): -1.32%; survival at 10 µM (Staphylococcus aureus [23]): -4.36%; survival at 0.1 µM (Staphylococcus aureus [24]): 1.69%; survival at 0.5 µM (Staphylococcus aureus [25]): 1.33%; remaining at 0.05 h [26]: 86%; remaining at 10 min [27]: 77%; Drug uptake (Staphylococcus aureus [28]): 9.97 nmol/mg; Drug uptake (Staphylococcus aureus [29]): 17 nmol/mg
O=C(O)c1ccc(-c2c3nc(c(-c4ccncc4)c4ccc([nH]4)c(-c4ccncc4)c4nc(c(-c5ccncc5)c5ccc2[nH]5)C=C4)C=C3)cc1 [PORPHIRIN]	-2.27	2	1.72	1.65	1.91	1.49	-2.48	-3	1.89	1.83	1.8	0.98	0.26	342	4.16	35.3	85.6	163	-1.7	-1.9	survival at 0.5 µM (Staphylococcus aureus [21]): -2.39; survival at 1 µM (Staphylococcus aureus [22]): -2.7%; survival at 10 µM (Staphylococcus aureus [23]): -4.06%; survival at 0.1 µM (Staphylococcus aureus [24]): 0.46%; survival at 0.5 µM (Staphylococcus aureus [25]): -1.58%; remaining at 0.05 h [26]: 97%; remaining at 10 min [27]: 94%; Drug uptake (Staphylococcus aureus [28]): 81.4 nmol/mg; Drug uptake (Staphylococcus aureus [29]): 187 nmol/mg
